Measurements collected from several papers.
Compare with care: the assays were run in different laboratories.
Target: Bone morphogenetic protein receptor type-1B (BMPR1B, Homo sapiens, UniProt O00238)

Structure (SMILES) | assay | setting | remaining binding
O=C(c1ccc(Nc2nccc(-c3cc4ccccc4s3)n2)cc1)N1CCC(N2CCCC2)CC1 | binding, competition with immobilised ligand | 1 µM | 41%
O=C1CCc2cc(Nc3cc(OC4CCOCC4)c([N+](=O)[O-])cc3Cl)ccc2N1 | cell-free assay, competition with immobilised ligand | 1 µM | 87%
C[C@H]1CCN(c2nccc(-c3cnn4ncccc34)n2)C1 | binding | 1 µM | 60%
CN([C@@H]1CCc2c(CC(=O)O)c3cc(S(C)(=O)=O)ccc3n2C1)S(=O)(=O)c1ccc(F)cc1 | cell-free assay, competition with immobilised ligand | 1 µM | 100%
c1cnn2ncc(-c3ccnc(N4CCC45COC5)n3)c2c1 | binding | 1 µM | 52%
FC(F)(F)Oc1cccc(-c2cnc3ccc(-c4ccncc4)nn23)c1 | cell-free assay, competition with immobilised ligand | 5 µM | 22%
COc1ccc2c(c1)O[C@H](c1ccc(OC)c(OC)c1)C[C@@H]2NC(=O)C1(c2ccc3c(c2)OC(F)(F)O3)CC1 | cell-free assay, competition with immobilised ligand | 1 µM | 100%
N[C@H]1CCN(c2nccc(-c3cnn4ncccc34)n2)C1 | binding | 1 µM | 100%
COc1cnc(Nc2cccc(S(N)(=O)=O)c2)nc1N1CCN(c2ccccc2)CC1 | binding, competition with immobilised ligand | 1 µM | 87%
O=C(NCCCN1CCOCC1)c1ccc(Nc2ncc(Cl)c(-c3ccc(Cl)s3)n2)cc1 | binding, competition with immobilised ligand | 1 µM | 56%
CN(C)c1nccc(-c2cnn3ncccc23)n1 | binding | 1 µM | 76%
O=C(NCC1CCOCC1)c1n[nH]cc1NC(=O)c1c(F)cccc1F | binding, competition with immobilised ligand | 1 µM | 90%
CC1CCCN1c1nccc(-c2cnn3ncccc23)n1 (stereo not shown) | binding | 1 µM | 84%
O=C(NCCCN1CCOCC1)c1ccc(Nc2nccc(-c3cc4ccccc4s3)n2)cc1 | binding, competition with immobilised ligand | 1 µM | 34%
CSc1cccnc1N1CCN(Cc2nc3ccccc3[nH]2)CC1 | cell-free assay, competition with immobilised ligand | 1 µM | 80%
CN(C)c1nccc(-c2cnc3ncccn23)n1 | binding | 1 µM | 82%
O=c1nc(-c2ccccn2)sc2ccccc12 | cell-free assay, competition with immobilised ligand | 1 µM | 75%
C=CC(=O)N1CCC(C(=O)NCC(=O)N2CCN(c3nc(-c4cnc(N)nc4C(F)F)nc(N4CCOCC4)n3)CC2)CC1 | binding, competition with immobilised ligand | 1 µM | 64%
CCN1CCN(Cc2ccc(C(=O)Nc3ccc(C)c(Oc4ccc5c(c4)CC(=O)N5)c3)cc2C(F)(F)F)CC1 | binding, competition with immobilised ligand | 1 µM | 100%
Nc1ncc2c(n1)-c1c([nH]c3ccc(C#CC4CC4)cc13)CCCC2 | binding, competition with immobilised ligand | 1 µM | 96%
O=C(NCc1ncc(C(F)(F)F)cc1Cl)c1ccc2c(c1)C1(CCS(=O)(=O)CC1)[C@H](C1CC1)N2S(=O)(=O)c1ccc(F)cc1 | cell-free assay, competition with immobilised ligand | 1 µM | 93%
C[C@@H](c1ccc(-n2cnc3c(N)ncnc32)cc1)N1CCc2nn(C)c(Cc3ccccc3)c2C1=O | binding, competition with immobilised ligand | 0.1 µM | 84%
